Test results taken from ChEMBL document CHEMBL1145991 (J Med Chem, 2003).

How the values were obtained:
Conditions in all cases: Aorta
[1] = In vitro maximal vasorelaxing effect evoked on endothelium-denuded rat aortic rings in the presence of 1 uM glibenclamide; format: functional
Method in brief: (§1)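 Glibenclamide 1 μM was added to endothelium-denuded male Wistar rat aortic rings before the 20 mM KCl contraction. Compound was then added cumulatively in 3-fold increasing concentrations, and relaxation was expressed relative to the KCl tone. Student t test against control, P < 0.05. Mean ± standard error, 5–10 experiments.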

[2] = In vitro maximal vasorelaxing effect evoked on endothelium-denuded rat aortic rings was expressed as percentage contractile tension in the presence of 60 mM KCl
[3] = In vitro maximal vasorelaxation of endothelium-denuded rat aortic rings, expressed as percentage contractile tension.; format: functional
Method in brief: (§2)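 Thoracic aortic rings were taken from male normotensive Wistar rats (250–350 g) and equilibrated for 60 min. Rings relaxing ≥10% to ACh 10 μM after NE 1 μM precontraction were discarded. Rings were contracted with KCl 20 mM, then 3-fold increasing concentrations were added cumulatively. Efficacy is the maximal relaxation as % of KCl tone, or the response at the 0.1 mM limit concentration. Mean ± standard error of 5–10 experiments.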

[4] = In vitro vasorelaxing effect evoked on endothelium-denuded rat aortic rings in the presence of 1 uM glibenclamide; format: functional, tissue-based; method in brief: as §1
[5] = In vitro vasorelaxing effect evoked on endothelium-denuded rat aortic rings in the presence of 1 uM glibenclamide
[6] = In vitro vasorelaxing effect evoked on endothelium-denuded rat aortic rings expressed as potency significantly different from respective control; format: functional, tissue-based
[7] = In vitro vasorelaxing effect evoked on endothelium-denuded rat aortic rings expressed as percentage efficacy (%) recorded in the presence of 1 uM glibenclamide
Rattus norvegicus [8] = species on record: Rattus norvegicus; assay: In vitro maximal vasorelaxing effect evoked on endothelium-denuded rat aortic rings was expressed as percentage contractile tension; The compound was ineffective; format: functional, tissue-based; method in brief: as §2
Rattus norvegicus [9] = species on record: Rattus norvegicus; assay: In vitro vasorelaxing effect evoked on endothelium-denuded rat aortic rings expressed as half reduction of the contractile tone; The compound was ineffective; format: functional, tissue-based

`CC1(C)CN(C2=CCCC2=O)c2cc(C#N)ccc2S1` gave an Emax [1] of 100%, an Emax [2] of 18% and an Emax [3] of 95%. It also gave an IC50 [4] of 69.2 nM.

Compound `CC1(C)CN(N2CCCC2=O)c2cc(Br)ccc2S1(=O)=O` has an Emax [3] of 100%.

`CC(=O)NN1CC(C)(C)Sc2ccc([N+](=O)[O-])cc21` gave an Emax [1] of 95%, an Emax [2] of 24% and an Emax [3] of 92%. For the same compound, the IC50 [4] was 93.3 nM.

In the case of `CC1(C)CN(C2=CCCC2=O)c2cc(Br)ccc2S1`, the Emax [1] is reported as 92%, the Emax [2] is reported as 28% and the IC50 [5] is reported as 525 nM. For the same compound, the Emax [3] was 99%.

In the case of `CC1(C)CN(NC(=O)c2cccc(F)c2)c2cc(Br)ccc2S1`, the Emax [1] is reported as 58% and the Emax [3] is reported as 95%.

`CC1(C)CN(NC(=O)c2cccc(F)c2)c2cc([N+](=O)[O-])ccc2S1` gave an Emax [1] of 93%, an Emax [2] of 15% and an Emax [3] of 91%. The IC50 [4] was 302 nM.

In the case of `CC1(C)CN(N2CCCCC2=O)c2cc(Br)ccc2S1`, the Emax [3] is reported as 100%.

`CC1(C)CN(N2CCCC2=O)c2cc([N+](=O)[O-])ccc2S1` gave an Emax [3] of 91%.

`CC1(C)CN(N2CCCC2=O)c2cc(C#N)ccc2S1` gave an Emax [3] of 98%.

With `CC1(C)CN(N2CCCC2=O)c2cc(Br)ccc2S1` the Emax [1] was 99%, the Emax [2] was 30% and the Emax [3] was 100%. For the same compound, the IC50 [4] was 2400 nM.

With `CC1(C)Sc2ccc(C(F)(F)F)cc2NC1=O` the IC50 [6] was 28200 nM and the Emax [7] was 81%.

`CC1(C)CN(C2=CCCC2=O)c2cc([N+](=O)[O-])ccc2S1` showed an Emax [1] of 90%, an Emax [2] of 26% and an Emax [3] of 98%. The IC50 [4] was 417 nM.

Compound `CC(=O)NN1CC(C)(C)Sc2ccc(Br)cc21` has an Emax [3] of 100%.

For `CC1(C)CN(N2CCCC2=O)c2cc(Br)ccc2[S+]1[O-]` (stereo not drawn), the Emax [3] was 96%.

Work on `CC1(C)Oc2ccc(C#N)cc2[C@@H](N2CCCC2=O)[C@@H]1O` [LEVCROMAKALIM] yielded an Emax [3] of 100%.

In the case of `CC(=O)N1CC(C)(C)Sc2ccc(Br)cc21`, the Emax [3] is reported as 100%.

In the case of `C=CCN1CC(C)(C)Sc2ccc(C(F)(F)F)cc21`, the Emax [3] is reported as 97%.

In the case of `CC(=O)N1CC(C)(C)Sc2ccc([N+](=O)[O-])cc21`, the NE (Rattus norvegicus [8]) is reported as “Ineffective” and the NE (Rattus norvegicus [9]) is reported as “Ineffective”.

Work on `CC1(C)CN(C2=CCCC2=O)c2cc(C(F)(F)F)ccc2S1` yielded an Emax [1] of 87%, an Emax [2] of 35% and an Emax [3] of 99%. For the same compound, the IC50 [4] was 437 nM.
